According to ChEMBL document CHEMBL1649493, “Genetic and biochemical characterization of the first extended-spectrum CARB-type beta-lactamase, RTG-4, from Acinetobacter baumannii” (Antimicrob Agents Chemother, 2009):
Values after ≈ are worked out from the molar mass of the structure shown.

Experiments:
Escherichia coli [1] = assay: Antibacterial activity against Escherichia coli TOP10 harboring recombinant plasmid RTG4-S69 by Etest method; format: functional
Escherichia coli [2] = assay: Antibacterial activity against Escherichia coli TOP10 harboring recombinant plasmid RTG4-S69-V49 by Etest method; format: functional
Escherichia coli [3] = assay: Antibacterial activity against Escherichia coli TOP10 harboring beta-lactamase RTG3 gene by Etest method; format: functional
Procedure, shortened: (§1)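 MICs read by Etest on Mueller-Hinton agar plates incubated at 37°C. Recombinant E. coli TOP10 carried the cloned β-lactamase gene on plasmid pBK-CMV; the host strain alone was tested alongside.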

Escherichia coli [4] = assay: Antibacterial activity against Escherichia coli TOP10 harboring beta-lactamase RTG4 gene by Etest method; format: functional; procedure, shortened: as §1
Escherichia coli [5] = assay: Antibacterial activity against Escherichia coli TOP10 harboring recombinant plasmid RTG4-V49 by Etest method; format: functional
Escherichia coli [6] = assay: Antibacterial activity against Escherichia coli TOP10 by Etest method; format: functional; procedure, shortened: as §1
[7] = Inhibition of recombinant beta-lactamase RTG3 expressed in Escherichia coli TOP10 by benzylpenicillin hydrolysis assay
[8] = Inhibition of recombinant beta-lactamase RTG4 expressed in Escherichia coli TOP10 by benzylpenicillin hydrolysis assay
Acinetobacter baumannii [9] = assay: Antimicrobial activity against Acinetobacter baumannii CIP70.10 harboring beta-lactamase RTG4 gene by […]; format: functional
Acinetobacter baumannii [10] = assay: Antimicrobial activity against Acinetobacter baumannii CIP70.10 by […]; format: functional
Acinetobacter baumannii [11] = assay: Antimicrobial activity against Acinetobacter baumannii CIP70.10 harboring beta-lactamase RTG3 gene by […]; format: functional
Acinetobacter baumannii [12] = assay: Antimicrobial activity against Acinetobacter baumannii by […]; format: functional
Procedure, shortened: (§2)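 MICs were determined by Etest on Mueller-Hinton agar at 37°C. Where indicated, clavulanic acid or tazobactam was added at 4 μg/ml.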

[13] = Ratio of Kcat to Km for recombinant beta-lactamase RTG4 expressed in Escherichia coli TOP10 by nitrocefin hydrolysis assay
[14] = Activity of recombinant beta-lactamase RTG4 expressed in Escherichia coli TOP10 assessed as Ratio of Kcat to Km by nitrocefin hydrolysis assay relative to benzylpenicillin; parameters: scale not given: the % may be the effect or the level left
Acinetobacter baumannii [15] = assay: Antimicrobial activity against Acinetobacter baumannii CIP70.10 by […] in presence of 4 ug/ml Tazobactam; format: functional; procedure, shortened: as §2
Acinetobacter baumannii [16] = assay: Antimicrobial activity against Acinetobacter baumannii CIP70.10 harboring beta-lactamase RTG4 gene by […] in presence of 4 ug/ml Tazobactam; format: functional
Acinetobacter baumannii [17] = assay: Antimicrobial activity against Acinetobacter baumannii by […] in presence of 4 ug/ml Tazobactam; format: functional; procedure, shortened: as §2
Acinetobacter baumannii [18] = assay: Antimicrobial activity against Acinetobacter baumannii CIP70.10 harboring beta-lactamase RTG3 gene by […] in presence of 4 ug/ml Tazobactam; format: functional
Escherichia coli [19] = assay: Antibacterial activity against Escherichia coli TOP10 harboring beta-lactamase RTG3 gene by Etest method in presence of 4 ug/ml beta-lactamase inhibitor clavulanic acid; format: functional
Procedure, shortened: (§3)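 MICs read by Etest on Mueller-Hinton agar at 37°C, with β-lactams combined with clavulanic acid at 4 μg/ml. The strains were E. coli TOP10 carrying the cloned RTG gene or the site-directed mutant plasmids (Thr69Ser, Ala49Val, or both).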

Acinetobacter baumannii [20] = assay: Antimicrobial activity against Acinetobacter baumannii CIP70.10 harboring beta-lactamase RTG4 gene by […] in presence of 4 ug/ml beta-lactamase inhibitor clavulanic acid; format: functional
Acinetobacter baumannii [21] = assay: Antimicrobial activity against Acinetobacter baumannii by […] in presence of 4 ug/ml beta-lactamase inhibitor clavulanic acid; format: functional; procedure, shortened: as §2
Acinetobacter baumannii [22] = assay: Antimicrobial activity against Acinetobacter baumannii CIP70.10 harboring beta-lactamase RTG3 gene by […] in presence of 4 ug/ml beta-lactamase inhibitor clavulanic acid; format: functional
Escherichia coli [23] = assay: Antibacterial activity against Escherichia coli TOP10 by Etest method in presence of 4 ug/ml beta-lactamase inhibitor clavulanic acid; format: functional
Procedure, shortened: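 MICs by Etest on Mueller-Hinton agar plates incubated at 37°C, with clavulanic acid at a fixed 4 μg/ml. The E. coli TOP10 host was tested with recombinant plasmids carrying the cloned HindIII fragment encoding RTG-4 or its site-directed variants (T69S, A49V).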

Acinetobacter baumannii [24] = assay: Antimicrobial activity against Acinetobacter baumannii CIP70.10 by […] in presence of 4 ug/ml beta-lactamase inhibitor clavulanic acid; format: functional; procedure, shortened: as §2
Escherichia coli [25] = assay: Antibacterial activity against Escherichia coli TOP10 harboring recombinant plasmid RTG4-S69-V49 by Etest method in presence of 4 ug/ml beta-lactamase inhibitor clavulanic acid; format: functional; procedure, shortened: as §3
Escherichia coli [26] = assay: Antibacterial activity against Escherichia coli TOP10 harboring beta-lactamase RTG4 gene by Etest method in presence of 4 ug/ml beta-lactamase inhibitor clavulanic acid; format: functional; procedure, shortened: as §3
Escherichia coli [27] = assay: Antibacterial activity against Escherichia coli TOP10 harboring recombinant plasmid RTG4-S69 by Etest method in presence of 4 ug/ml beta-lactamase inhibitor clavulanic acid; format: functional; procedure, shortened: as §3
Escherichia coli [28] = assay: Antibacterial activity against Escherichia coli TOP10 harboring recombinant plasmid RTG4-V49 by Etest method in presence of 4 ug/ml beta-lactamase inhibitor clavulanic acid; format: functional; procedure, shortened: as §3

SMILES	MIC (Escherichia coli [1]) [µg/mL]	MIC (Escherichia coli [2]) [µg/mL]	MIC (Escherichia coli [3]) [µg/mL]	MIC (Escherichia coli [4]) [µg/mL]	MIC (Escherichia coli [5]) [µg/mL]	MIC (Escherichia coli [6]) [µg/mL]	MIC (Acinetobacter baumannii [9]) [µg/mL]	MIC (Acinetobacter baumannii [10]) [µg/mL]	MIC (Acinetobacter baumannii [11]) [µg/mL]	MIC (Acinetobacter baumannii [12]) [µg/mL]	kcat/Km [13] [M⁻¹ s⁻¹]	Activity [14] [%]	further results
CO/N=C(\C(=O)N[C@@H]1C(=O)N2C(C(=O)O)=C(COC(N)=O)CS[C@H]12)c1ccco1 [CEFUROXIME]	2	2	2 (≈ 4.71 µM)	4 (≈ 9.43 µM)	2	2 (≈ 4.71 µM)	–	–	–	–	–	–	–
CC1(C)[C@H](C(=O)O)N2C(=O)C[C@H]2S1(=O)=O [SULBACTAM]	–	–	–	–	–	–	–	–	–	–	–	–	IC50 [7]: 200 nM; IC50 [8]: 1500 nM
C[C@@H](O)[C@H]1C(=O)N2C(C(=O)O)=C(SCCNC=N)C[C@H]12 [IMIPENEM ANHYDROUS]	–	–	–	–	–	–	0.25 (≈ 0.835 µM)	0.25 (≈ 0.835 µM)	0.25 (≈ 0.835 µM)	0.25 (≈ 0.835 µM)	–	–	–
CC(=O)OCC1=C(C(=O)O)N2C(=O)[C@@H](NC(=O)Cc3cccs3)[C@H]2SC1 [CEPHALOTHIN]	8	8	4 (≈ 10.1 µM)	64 (≈ 161 µM)	64	4 (≈ 10.1 µM)	–	–	–	–	6000	0.04	–
CCN1CCN(C(=O)N[C@@H](C(=O)N[C@@H]2C(=O)N3[C@@H]2SC(C)(C)[C@@H]3C(=O)O)c2ccccc2)C(=O)C1=O [PIPERACILLIN]	> 256	> 256	32 (≈ 61.8 µM)	> 256	> 256	1 (≈ 1.93 µM)	> 256	16 (≈ 30.9 µM)	> 256	> 256	500000	35	MIC (Acinetobacter baumannii [15]): 4 µg/mL; MIC (Acinetobacter baumannii [16]): > 256 µg/mL; MIC (Acinetobacter baumannii [17]): > 256 µg/mL; MIC (Acinetobacter baumannii [18]): 128 µg/mL
CC1(C)S[C@@H]2[C@H](NC(=O)[C@H](N)c3ccc(O)cc3)C(=O)N2[C@H]1C(=O)O [AMOXICILLIN]	> 256	> 256	512 (≈ 1400 µM)	> 256	> 256	2 (≈ 5.47 µM)	> 256	32 (≈ 87.6 µM)	> 256	> 256	2e+06	120	MIC (Escherichia coli [19]): 4 µg/mL; MIC (Acinetobacter baumannii [20]): 32 µg/mL; MIC (Acinetobacter baumannii [21]): 32 µg/mL; MIC (Acinetobacter baumannii [22]): 32 µg/mL; MIC (Escherichia coli [23]): 2 µg/mL; MIC (Acinetobacter baumannii [24]): 8 µg/mL; MIC (Escherichia coli [25]): 32 µg/mL; MIC (Escherichia coli [26]): 32 µg/mL; MIC (Escherichia coli [27]): 32 µg/mL; MIC (Escherichia coli [28]): 32 µg/mL
CO/N=C(\C(=O)N[C@@H]1C(=O)N2C(C(=O)[O-])=C(C[N+]3(C)CCCC3)CS[C@H]12)c1csc(N)n1	0.5	0.5	0.06 (≈ 0.125 µM)	4 (≈ 8.32 µM)	4	–	64 (≈ 133 µM)	1 (≈ 2.08 µM)	4 (≈ 8.32 µM)	32 (≈ 66.6 µM)	1000	0.06	–
CO/N=C(\C(=O)N[C@@H]1C(=O)N2C(C(=O)O)=C(COC(C)=O)CS[C@H]12)c1csc(N)n1 [CEFOTAXIME]	0.25	0.25	0.06 (≈ 0.132 µM)	0.25 (≈ 0.549 µM)	0.25	0.06 (≈ 0.132 µM)	16 (≈ 35.1 µM)	8 (≈ 17.6 µM)	8 (≈ 17.6 µM)	16 (≈ 35.1 µM)	–	–	–
CC1(C)S[C@@H]2[C@H](NC(=O)COc3ccccc3)C(=O)N2[C@H]1C(=O)O	–	–	–	–	–	–	–	–	–	–	2e+06	–	–
CO/N=C(\C(=O)N[C@@H]1C(=O)N2C(C(=O)[O-])=C(C[n+]3cccc4c3CCC4)CS[C@H]12)c1csc(N)n1 [CEFPIROME]	0.25	0.25	0.06 (≈ 0.117 µM)	1 (≈ 1.94 µM)	1	0.06 (≈ 0.117 µM)	64 (≈ 124 µM)	2 (≈ 3.89 µM)	2 (≈ 3.89 µM)	32 (≈ 62.2 µM)	500	0.03	–
O=C(O)[C@H]1/C(=C/CO)O[C@@H]2CC(=O)N21 [CLAVULANIC ACID]	–	–	–	–	–	–	–	–	–	–	–	–	IC50 [7]: 100 nM; IC50 [8]: 70 nM
CC1(C)S[C@@H]2[C@H](NC(=O)[C@H](C(=O)O)c3ccsc3)C(=O)N2[C@H]1C(=O)O [TICARCILLIN]	–	–	–	–	–	–	> 256	8 (≈ 20.8 µM)	> 256	> 256	1.5e+06	100	MIC (Escherichia coli [19]): 16 µg/mL; MIC (Acinetobacter baumannii [20]): > 256 µg/mL; MIC (Acinetobacter baumannii [21]): > 256 µg/mL; MIC (Acinetobacter baumannii [22]): > 256 µg/mL; MIC (Escherichia coli [23]): 2 µg/mL; MIC (Acinetobacter baumannii [24]): 8 µg/mL; MIC (Escherichia coli [25]): > 256 µg/mL; MIC (Escherichia coli [26]): > 256 µg/mL; MIC (Escherichia coli [27]): > 256 µg/mL; MIC (Escherichia coli [28]): > 256 µg/mL
C[C@]1(Cn2ccnn2)[C@H](C(=O)O)N2C(=O)C[C@H]2S1(=O)=O [TAZOBACTAM]	–	–	–	–	–	–	–	–	–	–	–	–	IC50 [7]: 100 nM; IC50 [8]: 350 nM
CC(C)(O/N=C(\C(=O)N[C@@H]1C(=O)N2C(C(=O)[O-])=C(C[n+]3ccccc3)CS[C@H]12)c1csc(N)n1)C(=O)O [CEFTAZIDIME]	0.5	0.5	0.12 (≈ 0.22 µM)	1 (≈ 1.83 µM)	1	0.12 (≈ 0.22 µM)	16 (≈ 29.3 µM)	2 (≈ 3.66 µM)	4 (≈ 7.32 µM)	8 (≈ 14.6 µM)	–	–	–
